Experimental data: ChEMBL document CHEMBL3396970, “Synthesis and biological evaluation of novel 2,3-disubstituted quinoxaline derivatives as antileishmanial and antitrypanosomal agents” (Eur J Med Chem, 2015)

Key:
[1] = test system: Leishmania amazonensis; experiment: Antileishmanial activity against promastigote stage of Leishmania amazonensis WHOM/BR/75/JOSEFA after 72 hrs by hemocytometry; assay type: functional, organism-based
[2] = Selectivity ratio of CC50 for mouse J774A1 cells to IC50 for promastigote stage of Leishmania amazonensis WHOM/BR/75/JOSEFA; assay type: ADME, cell-based, J774.A1; conditions: read-out: Ratio CC50/IC50
[3] = test system: Trypanosoma cruzi; experiment: Antitrypanosomal activity against epimastigote stage of Trypanosoma cruzi Y after 96 hrs by hemocytometry; assay type: functional, organism-based
Outline: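 Log-phase parasites (promastigotes 3-day, Warren's medium + 10% FBS, 25°C; epimastigotes 4-day, LIT + 10% FBS, 28°C) seeded at 1 × 10^6 cells/mL with compound (0.1-100 µM; DMSO ≤1%). Promastigotes read at 72 h, epimastigotes at 96 h, by hemocytometer counting. IC50 by nonlinear regression.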

[4] = Selectivity ratio of CC50 for monkey LLC-MK2 cells to IC50 for epimastigote stage of epimastigote stage of Trypanosoma cruzi Y; assay type: ADME, cell-based; conditions: read-out: Ratio CC50/IC50
[5] = test system: Trypanosoma cruzi; experiment: Antitrypanosomal activity against trypomastigote stage of Trypanosoma cruzi Y infected in monkey LLC-MK2 cells after 96 hrs by Pizzi-Brener method; assay type: functional, organism-based
[6] = test system: Trypanosoma cruzi; experiment: Antitrypanosomal activity against amastigote stage of Trypanosoma cruzi Y infected in monkey LLC-MK2 cells after 96 hrs by Geimsa staining-based light microscopy; assay type: functional, organism-based; conditions: LLC-MK2, 96 h
Outline: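 LLCMK2 monolayers (2.5 x 10^5 cells/mL, 24 h, 37 °C, 5% CO2) infected with trypomastigotes at 10 per host cell for 24 h, washed, treated with compound (0.1 to 50 μM) 96 h. Methanol-fixed, Giemsa-stained, 200 cells counted; survival index (% infected × amastigotes/cell); IC50 by nonlinear regression.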

[7] = Selectivity ratio of CC50 for monkey LLC-MK2 cells to IC50 for amastigote stage of Trypanosoma cruzi Y; assay type: ADME, cell-based; conditions: read-out: Ratio CC50/IC50
[8] = Selectivity ratio of CC50 to IC50 for promastigote stage of Leishmania amazonensis WHOM/BR/75/JOSEFA; design: reference not given here
[9] = Selectivity ratio of CC50 for monkey LLC-MK2 cells to IC50 for epimastigote stage of epimastigote stage of Trypanosoma cruzi Y
[10] = Selectivity ratio of CC50 for monkey LLC-MK2 cells to EC50 for trypomastigote stage of Trypanosoma cruzi Y; assay type: ADME, cell-based; conditions: read-out: Ratio CC50/EC50
[11] = test system: Leishmania amazonensis; experiment: Antileishmanial activity against amastigote stage of Leishmania amazonensis WHOM/BR/75/JOSEFA infected in BALB/c mouse peritoneal macrophages after 72 hrs by Geimsa staining-based light microscopy; assay type: functional, organism-based
[12] = Selectivity ratio of CC50 for BALB/c mouse peritoneal macrophages to IC50 for amastigote stage of Leishmania amazonensis WHOM/BR/75/JOSEFA

IC50 [1] [µM]	IC50 [3] [µM]	EC50 [5] [µM]	IC50 [6] [µM]	IC50 [11] [µM]	Structure (SMILES)	selectivity ratio [2]	selectivity ratio [4]	selectivity ratio [7]	selectivity ratio [8]	selectivity ratio [9]	selectivity ratio [10]	Ratio CC50/IC50 [12]
24.7	28.4	48.1			COc1ccc2nc(-c3ccccc3)c(S(C)(=O)=O)nc2c1	4.1	9.3		4.1	9.3	5.5	
2.9	3.1	9.8			COc1ccc2nc(S(C)(=O)=O)c(Cl)nc2c1	7.6	7.5		7.6	7.5	2.4	
2.9	2.2	27.7	> 25	20.2	COc1ccc2nc(NC3CCCCC3)c(S(C)(=O)=O)nc2c1	18.1	20.8		18.1	20.8	1.6	2.6
32.2	55.3	41.2			CCCCNc1nc2cc(OC)ccc2nc1S(C)(=O)=O	5.5	1.6		5.5	1.6	2.1	
14.7	29.1	23.6			COc1ccc2nc(S(C)(=O)=O)c(NC3CCCCC3)nc2c1	6.5	2.7		6.5	2.7	3.3	
27.8	55.4	24.8			COc1ccc2nc(S(C)(=O)=O)c(NCC(C)C)nc2c1	3.6	1.5		3.6	1.5	3.3	
21.2	38	22.9			COc1ccc2nc(S(C)(=O)=O)c(NCCC(C)C)nc2c1	5	2.6				4.2	
2.6	3.1	11.7	14.9		COc1ccc2nc(NCC(C)C)c(S(C)(=O)=O)nc2c1	22.8	22.6	4.7	22.8	22.6	6	
1.4	2.3	9			CCCCNc1nc2cc(Cl)ccc2nc1S(C)(=O)=O	50.6	93.4		50.6	93.4	23.8	
2.2	2	3.9	9.6		CS(=O)(=O)c1nc2ccc(Cl)cc2nc1NC1CCCCC1	15	38.3	7.9	15	38.3	19.6	
1.9	1.8	6.3	7.7		C[S+]([O-])c1nc2ccc(Cl)cc2nc1NC1CCCCC1 (stereo not drawn)	33.8	21.8	5.1	33.8	21.8	6.2	

Further lines, the compound ahead of its results:

Structure (SMILES)	IC50 [1] [µM]	IC50 [3] [µM]	EC50 [5] [µM]	IC50 [6] [µM]	IC50 [11] [µM]	selectivity ratio [2]	selectivity ratio [4]	selectivity ratio [7]	selectivity ratio [8]	selectivity ratio [9]	selectivity ratio [10]	Ratio CC50/IC50 [12]
COc1ccc(-c2nc3ccccc3nc2-c2ccc(OC)cc2)cc1	30	36.6	> 100	8.6		19.7	9	38.4	19.7	9		
CS/C(=C/[N+](=O)[O-])Nc1ccc(N(C)C)cc1	52.8	31.8	35			18.9	6.6		18.9	6.6	6	
c1ccc(-c2nc3ccccc3nc2-c2ccc(OCCN3CCCCC3)cc2)cc1	1.9	21.4	20.3			29.6	1.8		29.6	1.8	1.8	
COc1ccc2nc(Cl)c([S+](C)[O-])nc2c1 (stereo not drawn)	0.8	0.5	4.2		4.6	27.8	39.2		27.8	39.2	4.4	4.9
C[S+]([O-])c1nc2ccc(Cl)cc2nc1Cl (stereo not drawn)	0.1	0.1	1.7		1.5	108	54.2		108	54.2	2.9	9
CS(=O)(=O)c1nc2ccccc2nc1Cl	1.6	0.6	6.4	> 15		14.4	70.1		14.4	70.1	7.3	
CS(=O)(=O)c1nc2ccc(Br)cc2nc1Cl	0.2	0.3	1.8	13.5	1.4	71.8	49.6	1.1	71.8	49.6	7	9.9
CS(=O)(=O)c1nc2ccc(Cl)cc2nc1Cl	0.2	0.3	6.9	8.6	3.1	66	25.9	0.9	66	25.9	4.1	4.3
CCCCNc1nc2ccccc2nc1S(C)(=O)=O	2.9	4.4	15.7			11.4	5.5		11.4	5.5	1.5	
CS(=O)(=O)c1nc2ccccc2nc1NCCO	2.9	4.2	22.6			13	4.4		13	4.4	0.8	
CCCCNc1nc2cc(Br)ccc2nc1S(C)(=O)=O	1.6	2.3	5.6	> 25		28.3	43.7		28.3	43.7	17.8	
CS(=O)(=O)c1nc2ccc(Br)cc2nc1NCCO	0.8	1.6	8.2	7.4		40.3	3.4	0.8	40.3	3.4	0.7	
CCCCNc1nc2cc(OC)ccc2nc1Cl	36.2	49.5	> 50			4.4	7.9		4.4	7.9		
COc1ccc2nc(Cl)c(NCc3ccccc3)nc2c1	24.5	15.9	> 50	> 20	25	5.4	22.2		5.4	22.2		5.3
CCCCNc1nc2ccc(OC)cc2nc1NCCCC	20.9	29.4	> 50			4.3	3.2		4.3	3.2		
CCCCNc1nc2ccc(OC)cc2nc1NCc1ccccc1	13.6	38.4	> 50			3.6	0.6		3.6	0.6		
COc1ccc2nc(Nc3ccccc3)c(Nc3ccccc3)nc2c1	6.5	45.6	37.9			4.4	1		4.4	1	1.2	
C[C@@H]1[C@H](O)[C@@H](C)/C=C/C=C/C=C/C=C/C=C/C=C/C=C/[C@H](O[C@@H]2O[C@H](C)[C@@H](O)[C@H](N)[C@@H]2O)C[C@@H]2O[C@](O)(C[C@@H](O)C[C@@H](O)[C@H](O)CC[C@@H](O)C[C@@H](O)CC(=O)O[C@H]1C)C[C@H](O)[C@H]2C(=O)O [AMPHOTERICIN B]					0.4							
